Screens (PubChem)
A selection: hits, their analogues and other compounds. The true share with any hit is near 9.6%.
L major viab: reduces viability of Leishmania major promastigotes | resazurin fluorescence viability | actives 9% (n = 200,000) | inhibition, % at 10 µM; in the data active = inhibition above about 50%;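 also: promastigotes grown with compound for 44 hours at 28 °C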
BaF3 parental: counter-screen for JAK2V617F inhibitors: parental Ba/F3 viability inhibitors; CellTiter-Glo ATP luminescence; inhibition, % at 5.6 µM; actives 1.1% (n = 220,000);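 active = inhibition above a per-campaign cutoff, the mean inhibition of all tested compounds plus 3 SD, cut at about 27% in these data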
b-catenin transl: alters nuclear translocation of beta-catenin in HeLa cells; actives 0.3% (n = 190,000); nuclear translocation activity, % at 5 µM; immunofluorescence imaging;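 active = nuclear translocation activity above 50% at 5 µM, with a well cell count of 50 or more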;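 also: per-cell ratio of nuclear to cytoplasmic median beta-catenin stain intensity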
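System: HeLa cells, endogenous beta-catenin; compound dosing: 5 µM primary single dose, 0.1% DMSO, 0.02–20 µM confirmation series; incubation: 24 h compound exposure at 37°C, 5% CO2; signal: beta-catenin immunofluorescence imaging with DAPI; evaluation: % activation, nuclear-to-cytoplasmic median beta-catenin signal ratio per cell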
Ba/F3 V617F tox: loss of viability in JAK2V617F-driven Ba/F3 cells; Ba/F3 EpoR-JAK2V617F viability, ATP luminescence; inhibition, % at 5.6 µM; actives 1.1% (n = 220,000);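 active = inhibition above the campaign mean plus 3 SD over all tested compounds, cut at about 24% in these data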;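 also: cytokine-independent growth of Ba/F3 cells driven by EpoR plus mutant JAK2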
MT stabilizer: stabilizes microtubules in HeLa cells; HeLa tubulin immunostaining HCS, 24 h; share of cells brighter than vehicle mean+2SD; % tubulin-high responders, % at 10 µM; actives 0.83% (n = 200,000); AID 2205;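 active = plate Z-score above 3 for both tubulin-high and condensed-nucleus cell shares, with cell loss under 80%, at 10 µM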;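 also: anti alpha tubulin signal scored within the nucleus-defined area of each cell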
APP 5UTR inh: APP translation inhibition; inhibition, % at 2 µM; actives 0.82% (n = 190,000); SH-SY5Y APP 5'UTR-luciferase reporter, luminescence; AID 1285;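 active = inhibition above a set limit, derived from the sample mean plus 3 SD, cut at about 45% in these data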
Of the large screens only hits and unclear results are named; the others gave an inactive call.

COc1ccc(NS(=O)(=O)c2ccc(NC(=O)c3ccc(CN4CCOCC4)cc3)cc2)cc1	none
c1ccc(CCN(Cc2ccccc2)C2CCN(C3CCCC3)CC2)cc1	L major viab 91.8
CCn1c(SCC(=O)Nc2cccc(C)c2)nc2nc3c(cc2c1=O)COC(C)(C)C3	none (no result: L major viab, MT stabilizer, APP 5UTR inh)
O=S(=O)(Cc1ccccc1)NCC1CCCO1 (centres undefined)	none
Cc1ccc(S(=O)(=O)n2nc(C)c(C#N)c2N)cc1	none
Fc1ccc(-n2cc(-c3ccccc3)[n+]3c2SCC3)cc1	BaF3 parental 79, Ba/F3 V617F tox 49
Cc1ccnc(NC(=O)CCC(=O)N(CC(=O)NC2CCCCC2)C2CCCC2)c1	none (no result: L major viab, MT stabilizer, APP 5UTR inh)
Cc1cccc(OCCC(=O)NCC(=O)Nc2cccc(C)c2C)c1	L major viab 60.9
O=CN(c1ccccc1)c1ccc2ccccc2c1	none
CN1CCN(c2ccc(NC(=O)COc3ccccc3Cl)cc2)CC1	L major viab 100
CC[n+]1oc(-c2ccccc2)cc1C	none
COc1ccc(OCCn2cc(/C=C(\C#N)C(=O)NCc3ccco3)c3ccccc32)cc1	none
CC(C)NCCCOc1ccc(Cl)cc1Br	L major viab 94.5
CC(C)(C)c1ccc(-c2cn(-c3ccc(Br)cc3)c3[n+]2CCCS3)cc1	L major viab 100, BaF3 parental 84, Ba/F3 V617F tox 100
c1ccc(OCc2noc(CN3CCC(C4CCCCC4)C3)n2)cc1 (centres undefined)	L major viab 54.5
COc1ccc(OC)c(N(CC(=O)Nc2ccc3c(c2)OCO3)S(=O)(=O)c2ccccc2)c1	L major viab 99.7
CCCn1c(=N)n(CC(=O)C(C)(C)C)c2ccccc21	L major viab 81
Cc1ccc(S(=O)(=O)N(C)Cc2ccc(C(=O)N/N=C/c3ccc(OC(F)F)cc3OC(F)F)cc2)cc1	L major viab 55
COc1ccc(CCNC(=S)Nc2ccc(OC)cc2)cc1	none
Cc1ccccc1OCC(=O)OCC(=O)c1ccc(-c2ccccc2)cc1	none (no result: APP 5UTR inh)
CCC(=O)N(C1=C(NC)C(=O)c2ccccc2C1=O)C(C)C	BaF3 parental 102, Ba/F3 V617F tox 100
Cc1ccc(-n2c(SCC(=O)N(C)C3CCS(=O)(=O)C3)nc3ccccc3c2=O)cc1 (centres undefined)	none
NC(=O)c1c(NC(=O)C2COc3ccccc3O2)sc2c1CCN(Cc1ccccc1)C2 (centres undefined)	none
Cc1ccc2c(c1)c1c3n2CCCNC3CCC1 (centres undefined)	none (no result: b-catenin transl)
COc1ccc(C2=CSC3=NNC4(CCCCC4)NN23)cc1	L major viab 67.5
COC(=O)c1ccc(CN2CCC(CO)(Cc3cccc(OC)c3)CC2)cc1	L major viab 83
COc1ccc(S(=O)(=O)N2CCCCC2)cc1NC(=O)CSc1nccn1C	L major viab 98.8
Fc1ccc(-n2cc(-c3ccccc3)c3c(N4CCOCC4)ncnc32)cc1	none
O=C(NCc1csc(-c2ccccc2)n1)c1cc(F)cc2c1OCOC2	none (no result: L major viab, MT stabilizer, APP 5UTR inh)
N#Cc1c(-c2ccccc2F)cc(-c2cccnc2)nc1N	L major viab 71
CCCCCCOC(=O)C[N+](C)(C)CCOC1CC2CCC1(C)C2(C)C (centres undefined)	L major viab 100, BaF3 parental 80, Ba/F3 V617F tox 89
CC(C)n1c(NCc2cc(Cl)ccc2O)nc2ccccc21	L major viab 66 (no result: b-catenin transl)
COC(=O)C1=C(C)N(c2ccc(Cl)c(Cl)c2)C(=O)C1	L major viab 80
Cc1cc(NC(=O)CCSc2nc(-c3ccco3)cc(C(F)(F)F)n2)n(-c2ccccc2)n1	none
O=C(c1ccc2c(c1)OCO2)N1CCN(c2ccc(C(F)(F)F)cn2)CC1	L major viab 76
CC1(C)COC(c2cccc(C3=NC(C)(C)CO3)n2)=N1	none
O=C(COC(=O)Cn1cnc2ccccc21)Nc1cc2c(cc1Cl)C(=O)c1ccccc1C2=O	none
Cc1cc(-n2c(C)cc(C(=O)CCl)c2C)no1	L major viab 100.6
COc1ccc(CN2C(=O)c3ccccc3C2=O)cc1C(=O)OC(C)C(=O)NC(N)=O (centres undefined)	none (no result: b-catenin transl)
CC(C)n1c(Nc2ccccc2)nc2ccccc21	none
CC(=O)N=c1sc2cc(C)ccc2n1C	none
Cc1sc2ncnc(SCC(=O)N3c4ccccc4Sc4ccc(Cl)cc43)c2c1C	none
COc1ccc(C(=O)O)cc1S(=O)(=O)NC(C)C	none (no result: L major viab, MT stabilizer, APP 5UTR inh)
COc1ccc(-c2noc(CSc3nnc(-c4ccncc4)n3-c3ccc(F)cc3)n2)cc1OC	L major viab 71.7
Cc1ccc(C(c2nnnn2C2CCCC2)N2CCc3ccccc32)cc1 (centres undefined)	BaF3 parental 40
CC(C)C(c1nnnn1C1CCCCC1)N1CCc2ccccc2C1 (centres undefined)	L major viab 67
CCO[C@@H]1OC(C(=O)N2CCN(Cc3ccccc3)CC2)=C[C@H](c2coc3ccccc3c2=O)[C@H]1CCCO	none
C=CCc1c(C)nc(-c2ccccc2)nc1Nc1ccccc1O	L major viab 62 (no result: b-catenin transl)
COC(=O)c1ccc(/C=N/N2CCN(Cc3ccc(Cl)cc3)CC2)cc1	none (no result: L major viab, MT stabilizer, APP 5UTR inh)
O=c1cc(C(Cl)(Cl)Cl)oc2c1ccc1ccccc12	L major viab 98
O=C(/C=C/Nc1ccccc1)c1ccccc1	none (no result: b-catenin transl)
CC(C)Oc1ccc(OCCNC2CCCC2)cc1	L major viab 79
O=C(COc1ccc(Br)cc1)N1CCN(S(=O)(=O)/C=C/c2ccccc2)CC1	APP 5UTR inh 69
COCc1cc(=O)[nH]c(Nc2nc(C)c3ccccc3n2)n1	L major viab 79 (no result: b-catenin transl)
CN1CCC(N2CCN(c3cccc(C(F)(F)F)c3)CC2)CC1	L major viab 100 (no result: b-catenin transl)
COc1ccc2cc(C#N)c(N3CCN(Cc4nnnn4CCC(C)C)CC3)nc2c1	none
Cc1ccccc1NC(=O)CSCC(=O)Nc1ccccc1C	none
COc1ccccc1C(=O)N1CCN(c2cccc(C(F)(F)F)c2)CC1	b-catenin transl 88, MT stabilizer 35
COC(CNC(=O)c1cc(-c2ccncc2)nc2ccc(S(=O)(=O)N3CCOCC3)cc12)OC	none (no result: b-catenin transl)
O=C1CC(c2ccccc2)CC(O)=C1C=Nc1ccccc1Cl (centres undefined)	none
CCOC(=O)c1c(-n2cccc2)sc2c1CCCC2=O	none
CC(NC(=O)OCc1ccccc1)C(=O)NCC(=O)NC(Cc1ccc(OC(C)(C)C)cc1)C(=O)OC(C)(C)C (centres undefined)	L major viab 53
COCC1CCCN(C(=O)c2ccc(OC3CCN(Cc4ccccn4)CC3)cc2)C1 (centres undefined)	none
COc1cc(/C=N/NC(=S)Nc2cccc(S(=O)(=O)N(C)C)c2)ccc1O	L major viab 66.7
